Converted amounts (≈) assume the structure as drawn.
Experiments:
[1] = Solubility of the compound in […] at pH 2 at 200 uM incubated for 24 hrs by UV-vis detection based HPLC analysis; format: physicochemical
Outline: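 10 mM DMSO stock added to 10 mM potassium phosphate buffer at pH 2 or pH 7, or FaSSIF pH 6.5, to 200 μM total; 24 h equilibration, filtration, then reverse-phase HPLC with UV–vis detection.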

[2] = Oral bioavailability in rat; format: ADME, organism-based; conditions: in vivo
[3] = MRT in rat; format: ADME; conditions: in vivo
[4] = Unbound clearance in rat; format: ADME; conditions: in vivo
[5] = target: Protein arginine N-methyltransferase 5 (Homo sapiens, UniProt O14744); assay: Inhibition of PRMT5 (unknown origin) assessed as inhibition of symmetric dimethylation of arginine incubated for 3 days by fluorescence based cellular target engagement assay
Outline: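 MCF-7 cells (4000/well, collagen-coated plates) in EMEM with 0.01 mg/mL insulin and 10% FBS; 10-point 1:3 titration from 10,000 nM; 3 days at 37 °C/5% CO2; fixed, permeabilized, anti-SDMA antibody, then Alexa488 anti-rabbit IgG plus Hoechst; nuclear fluorescence by high-content imaging versus DMSO; EC50 by four-parameter robust fit.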

[6] = Plasma clearance in rat; format: ADME
[7] = Solubility of the compound in FaSSIF at pH 7 at 200 uM incubated for 24 hrs by UV-vis detection based HPLC analysis; format: physicochemical
[8] = Unbound volume of distribution in rat; format: ADME; conditions: in vivo
Z-138 [9] = assay: Antiproliferative activity against human Z138 cells incubated for 10 days by cell titer-glo assay; format: functional, cell-based; conditions: Z-138, 240 h
[10] = Unbound volume of distribution in dog; format: ADME, Canis lupus familiaris; conditions: in vivo
[11] = Oral bioavailability in dog; format: ADME, organism-based, Canis lupus familiaris; conditions: in vivo
[12] = MRT in dog; format: ADME, Canis lupus familiaris; conditions: in vivo
[13] = Unbound clearance in dog; format: ADME, Canis lupus familiaris; conditions: in vivo
Z-138 [14] = assay: Antitumor activity against human Z138 cells implanted in CB17.SCID mouse assessed as […] at 5 mg/kg, po bid measured at 13 days relative to control; format: functional; conditions: Z-138, po, 312 h, time 13 day, read-out: TGI
Outline: (§1)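 Female CB17.SCID mice implanted subcutaneously with 5 × 10⁶ Z138 cells; dosing began at about 100 mm³, n = 10 per group; daily PO at 10, 30 or 60 mpk QD or 5 mpk BID in 0.5% methylcellulose; tumor volume (L × W²)/2 and body weight twice weekly; %TGI at day 13 from change in tumor volume versus vehicle.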

CYP3A4 = CYP3A4 (Homo sapiens, UniProt P08684); assay: Ratio of IC50 for time dependent inhibition of CYP3A4 (unknown origin) in absence of NADPH to IC50 for time dependent inhibition of CYP3A4 (unknown origin) in presence of NADPH; conditions: read-out: Ratio IC50
[15] = Toxicity in CB17.SCID mouse implanted with human Z138 cells assessed as body weight change at 10 to 60 mg/kg, po bid measured up, to 14 days relative to control; format: organism-based; conditions: in vivo, 336 h, in the assay text read “po qd” for “po bid”, dose 10-60 mg/kg, time 14 day; outline: as §1
Z-138 [16] = assay: Antitumor activity against human Z138 cells implanted in CB17.SCID mouse assessed as tumor growth inhibition at 30 mg/kg, po bid measured at 13 days relative to control; format: functional; conditions: Z-138, po, 312 h, time 13 day, read-out: TGI
Z-138 [17] = assay: Antitumor activity against human Z138 cells implanted in CB17.SCID mouse assessed as tumor growth inhibition at 60 mg/kg, po bid measured at 13 days relative to control; format: functional; conditions: Z-138, po, 312 h, time 13 day, read-out: TGI
Z-138 [18] = assay: Antitumor activity against human Z138 cells implanted in CB17.SCID mouse assessed as tumor growth inhibition at […] measured at 13 days relative to control; format: functional; conditions: Z-138, po, 312 h, time 13 day, read-out: TGI

Sequence of Protein arginine N-methyltransferase 5 (O14744 whole entry): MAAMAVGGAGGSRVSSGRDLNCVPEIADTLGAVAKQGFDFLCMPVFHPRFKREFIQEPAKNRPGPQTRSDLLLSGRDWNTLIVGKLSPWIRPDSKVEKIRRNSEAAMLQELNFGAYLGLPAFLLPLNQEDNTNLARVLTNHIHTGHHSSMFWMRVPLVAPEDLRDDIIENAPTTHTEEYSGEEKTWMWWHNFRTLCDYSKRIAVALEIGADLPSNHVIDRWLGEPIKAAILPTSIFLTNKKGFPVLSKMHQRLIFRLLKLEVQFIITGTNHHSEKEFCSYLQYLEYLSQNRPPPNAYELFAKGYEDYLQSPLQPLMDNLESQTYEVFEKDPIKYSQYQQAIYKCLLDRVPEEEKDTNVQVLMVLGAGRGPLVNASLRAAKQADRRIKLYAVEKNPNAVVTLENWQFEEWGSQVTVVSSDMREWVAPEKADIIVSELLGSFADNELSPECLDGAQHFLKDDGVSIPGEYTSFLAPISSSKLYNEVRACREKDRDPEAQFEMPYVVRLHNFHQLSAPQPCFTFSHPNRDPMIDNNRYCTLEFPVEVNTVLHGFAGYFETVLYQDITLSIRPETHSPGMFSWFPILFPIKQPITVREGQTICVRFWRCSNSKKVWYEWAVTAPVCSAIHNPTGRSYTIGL
Sequence of CYP3A4 (P08684 whole entry): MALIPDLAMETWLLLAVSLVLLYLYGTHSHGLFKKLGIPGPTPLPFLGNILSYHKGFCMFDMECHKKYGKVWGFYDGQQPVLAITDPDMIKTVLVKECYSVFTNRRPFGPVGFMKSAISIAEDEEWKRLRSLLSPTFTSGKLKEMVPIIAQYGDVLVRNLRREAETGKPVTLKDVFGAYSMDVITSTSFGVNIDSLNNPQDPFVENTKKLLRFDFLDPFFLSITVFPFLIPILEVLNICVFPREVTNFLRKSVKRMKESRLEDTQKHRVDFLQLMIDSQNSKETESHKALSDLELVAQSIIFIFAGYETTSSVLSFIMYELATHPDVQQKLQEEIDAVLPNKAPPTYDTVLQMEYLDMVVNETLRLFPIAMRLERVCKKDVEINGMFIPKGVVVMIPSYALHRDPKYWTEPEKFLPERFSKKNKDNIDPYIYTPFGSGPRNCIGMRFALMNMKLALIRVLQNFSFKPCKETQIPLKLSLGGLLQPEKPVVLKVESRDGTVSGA

Row | SMILES | solubility at 24 h, 200 µM [1] [µM] | bioavailability [2] [%] | MRT [3] [h] | CL free [4] [mL/min/kg] | EC50 [5] [nM] | clearance [6] [mL/min/kg] | solubility at 24 h, 200 µM [7] [µM] | Vdu [8] [L/kg] | EC50 (Z-138 [9]) [nM] | Vdu [10] [L/kg] | bioavailability [11] [%] | MRT [12] [h] | CL free [13] [mL/min/kg] | inhibition in vivo at 5 mg/kg (Z-138 [14]) [%] | IC50 shift (CYP3A4) | Activity [15] | inhibition in vivo at 30 mg/kg (Z-138 [16]) [%] | inhibition in vivo at 60 mg/kg (Z-138 [17]) [%] | inhibition in vivo (Z-138 [18]) [%]
1 | Cc1nc(N)c2ccn([C@@H]3C[C@@H]4[C@H](Cc5ccc6cc(F)c(N)nc6c5)CC[C@]4(O)[C@H]3O)c2n1 | 149 (≈ 68.9 µg/mL) | 17 | 3.2 | 789 | 1.5 | 9 | 123 (≈ 56.9 µg/mL) | 150 | 4.1 |  |  |  |  |  |  |  |  |  | 
2 | Cc1ncnc2c1ccn2[C@@H]1C[C@@H]2[C@H](Cc3ccc4cc(F)c(N)nc4c3)CC[C@]2(O)[C@H]1O | 157 (≈ 70.3 µg/mL) | 77 | 1.3 | 374 | 0.89 | 24 | 94 (≈ 42.1 µg/mL) | 33 | 3.5 |  |  |  |  |  |  |  |  |  | 
3 | Nc1nc2cc(C[C@@H]3CC[C@@]4(O)[C@@H]3C[C@@H](n3cc(F)c5c(N)ncnc53)[C@@H]4O)ccc2cc1F | 164 (≈ 76.5 µg/mL) | 19 | 1.3 | 1476 | 0.74 | 25 | 121 (≈ 56.4 µg/mL) | 29 | 2.3 |  |  |  |  |  |  |  |  |  | 
4 | Nc1nc2cc(C[C@@H]3CC[C@@]4(O)[C@@H]3C[C@@H](n3cc(F)c5c(N)ncnc53)[C@@H]4O)cc(F)c2cc1F | 190 (≈ 92.1 µg/mL) | 24 | 2.5 | 368 | 0.84 | 14 | 25 (≈ 12.1 µg/mL) | 54 | 5.8 | 43 | 45 | 9.9 | 72 |  |  |  |  |  | 
5 | Cc1ncnc2c1ccn2[C@@H]1O[C@@H]2[C@@H](Oc3ccc4cc(Br)c(N)nc4c3)CC[C@]2(O)[C@H]1O | 161 (≈ 82.5 µg/mL) | 42 | 1.6 | 1444 | 4.7 | 4 | < 1 | 139 | 17 | 93 | 44 | 4.6 | 329 | 33 | > 2.4 | Non-Toxic | 76 | 71 | 45
6 | Cc1cn([C@@H]2C[C@@H]3[C@H](Cc4ccc5cc(F)c(N)nc5c4)CC[C@]3(O)[C@H]2O)c2ncnc(N)c12 | 146 (≈ 67.5 µg/mL) | 10 | 1.1 | 788 | 0.97 | 38 | 66 (≈ 30.5 µg/mL) | 50 | 3.7 |  |  |  |  |  |  |  |  |  | 
